Experimental data taken from paper PMC5759846 (Infection and Drug Resistance, 2018).

How the values were obtained:
[1] = Serum teicoplanin trough concentration; type: in vivo, Chinese patients; conditions: day 4
In short: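 Day-4 serum (2–3 mL, additive-free tubes, spun 3,500 rpm 10 min) drawn 30 min before maintenance dose; trough measured by HPLC. Cure or failure judged days 5–7 after last dose from symptoms, laboratory and bacteriological findings. Target 15–30 mg/L; mean ± SD.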

[2] = introduction; ref [15]–[17]; cited from earlier work
[3] = introduction; ref [15]–[17]; cited from earlier work; remark: listed apart in the source
[4] = Group B, n=30, loading 400 mg q12h x3, maintenance 400 mg/day
[5] = Group C, n=17, loading 400 mg q12h x2, maintenance 200 mg/day
[6] = Group D, n=30, loading 400 mg q12h x1-3, maintenance 200 mg/day

## teicoplanin
[1]; 38 patients with failed response, all groups, mean ± SD, SD
  Mean teicoplanin Cmin for a failure: 10010 ± 2370 ng/mL
[1]; 75 patients with clinical cure, all groups, mean ± SD, SD
  Mean teicoplanin Cmin for a successful response: 18920 ± 5120 ng/mL
[1]; [4]
  Proportion of patients achieving target range Cmin 15–30 mg/L: 66.67%
  Proportion of patients with Cmin 10–30 mg/L: 86.67%
[1]; [5]
  Proportion of patients achieving target range Cmin 15–30 mg/L: 70.59%
  Proportion of patients with Cmin 10–30 mg/L: 88.23%
[1]; [6]
  Proportion of patients achieving target range Cmin 15–30 mg/L: 23.33%
  Proportion of patients with Cmin 10–30 mg/L: 70%
[2]
  plasma protein-binding rate: over 90%
[3]
  elimination half-life: 30 to 180 h
